Compounds with a hit are over-represented: about 2.6% of the library has one in this group of screens.
T cell modulator = modulators of CD8 T cell-vesicle binding, primary screen, mouse 2C CD8+ T cells, flow cytometry; 330,000 compounds, 0.068% hits; 2C CD8+ T cell-vesicle binding; stronger effect = lower value; AID 2052, 2009; response (vesicle binding), % at 7 µM;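 active = response, share of CD8 T cells binding vesicles, and their 90th percentile fluorescence all below set limits, cut at about 80% in these data, passing the limit was not always enough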;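 note: values below 100% mean blocked vesicle binding to the CD8+ T cells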
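Material: murine 2C transgenic CD8+ T lymphocytes / Also added: QL9-peptide-loaded Drosophila micro-vesicles bearing Ld, ICAM-1 and B7-1 / Schedule: binding step 1.5 h, 37 °C, antibody labelling 20 min, ice / Signal: flow cytometry, PE anti-B7-1 (FL2) versus Alexa647 anti-CD8 (FL8), PFA-fixed / Evaluation: percent CD8+ FL2 mean versus row control / Benchmarks: naked versus QL9-loaded vesicles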
Rin1-Abl PPI inh = inhibitors of Rin1-Abl protein binding, primary screen, biochemical, TR-FRET | Tyrosine-protein kinase ABL1 (Homo sapiens) + Ras and Rab interactor 1 (Homo sapiens), … | inhibition, % at 7.35 µM | 360,000 compounds, 0.4% hits | AID 588664, 2011; in the data active = inhibition above about 5%, passing the limit was not always enough
GRK2 aptamer HTS = compounds blocking aptamer binding on GRK2 – biochemical, human GRK2, bead flow cytometry, HTS, primary screen; FAM-aptamer displacement from GRK2; AID 488847, 2010; 330,000 compounds, 0.59% hits; inhibition of aptamer binding, % at 10 µM;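 active = inhibition of aptamer binding above 40%, roughly 3 SD of noise, on plates passing a quality check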;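 note: median bead fluorescence of bound FAM aptamer so fluorescent compounds give negative values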
Myeloid diff MLP = induction of myeloid progenitor differentiation, primary screen, cell-based, flow cytometry, MLPCN library; calls only at 10 µM; AID 624256, 2012; ER-HoxA9 myeloid progenitors, lysozyme-GFP differentiation; 360,000 compounds, 1% hits;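 active = normalized GFP-positive differentiation at or above the plate's own cutoff, the solvent-only control mean plus 3 SD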;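 note: cells exposed to compound for four days before flow analysis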
Rce1 inh = yeast Rce1p protease inhibitors, primary screen, biochemical, fluorescence, cell-free homogeneous. CAAX prenyl protease 2 (Saccharomyces cerevisiae (strain ATCC 204508 / S288c)), Q03530. yeast membranes, quenched prenylated peptide cleavage fluorescence. calls only. 290,000 compounds, 0.27% hits. AID 2563, 2010;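 active = fall in fluorescence gain of 50% or more versus controls, with final raw signal at or below 3038400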;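 note: plate controls were neutral control wells for no effect and wells lacking membranes for full effect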
SKN-1 inh = suppressors of acrylamide-induced Pgst-4::GFP reporter in worms, primary screen, SKN-1 inhibitor project, whole organism, uHTS, GFP/RFP fluorescence ratio, strain VP596. AID 624304, 2012. inhibition, % at 21.8 µM. C. elegans VP596 Pgst-4::GFP/RFP ratio, 24 h. 360,000 compounds, 0.49% hits;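 active = interference check ratio from 0.5 to 1.5 plus GFP to RFP signal ratio inhibition reaching or exceeding a fixed threshold, cut at about 30% in these data, passing the limit was not always enough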
Starred values were filed as active, the others as inactive; i = inactive; ? = inconclusive; / = not tested or not shown; + = active, no number.

SMILES	T cell modulator	Rin1-Abl PPI inh	GRK2 aptamer HTS	Myeloid diff MLP	Rce1 inh	SKN-1 inh
O=C(O)CCCN1C(=O)/C(=C\c2ccco2)SC1=S	/	2	/	i	i	4
COc1ccc(OC)c(NC(=O)COC(=O)c2cc3c(s2)CCC3)c1	215	-4	42*	i	i	1
c1ccc(OCc2nc3ccccc3s2)cc1	286	3	0	i	i	49*
CCCOc1ccc(C(=O)N2CCCC2C(=O)O)cc1 (centres undefined)	328	3	0	i	i	-14
CCOc1ccc(S(=O)(=O)n2cc(F)c(=O)[nH]c2=O)cc1[N+](=O)[O-]	895	6	0	?	i	17
CCn1cc(C(=O)NCCCN(C)C)c(=O)c2cc(F)c(N3CCN(C)CC3)cc21	204	1	1	i	i	13
O=C(O)c1cc(-c2cccnc2)nc2ccc(Br)cc12	101	-35	0	+	i	0
c1ccc(OCc2nc(-c3cccs3)no2)cc1	0	2	3	i	i	40*
O=c1oc2cc(Cl)ccc2n1CSc1nc2ccccc2s1	349	0	0	+	i	17
CCN1CCN(c2cc(C)c3cc(NC(=S)N4CCCC(C)C4)ccc3n2)CC1 (centres undefined)	185	-5	0	+	i	3
CC(C)(C)c1cc(NC(=O)COC(=O)c2nccnc2N)n(-c2ccccc2)n1	573	2	3	i	i	-3
CCCCNC(=O)Nc1ccc(C2SCCS2)cc1	357	1	0	i	i	-12
CCOc1ccc(N(CC(=O)NCCc2ccccc2)C(=O)CCC(=O)Nc2cc(C)ccn2)cc1	186	4	2	+	i	-10
Cc1c(N=C2N=C(NC(=O)NC(C)(C)C)c3ccccc32)c(=O)n(-c2ccccc2)n1C	32*	0	0	i	i	3
Cc1ncc([N+](=O)[O-])n1CC(=O)N/N=C/c1ccc(F)cc1	605	2	1	+	i	7
OCCCCNCc1cc(Br)ccc1OCc1ccccc1F	27*	1	1	i	i	-4
O=C(CCCc1ccccn1)c1ccc(-c2ccccc2)cc1	/	-1	/	i	/	9
COc1ccc(NC(=O)CSc2nnc3ccc(-c4ccccn4)nn23)cc1OC	544	0	1	i	i	10
Cn1nnc(NC(=S)NC(=O)c2cc(Cl)ccc2Cl)n1	624	-2	0	i	i	9
O=[N+]([O-])c1cc(S(=O)(=O)N2CCCC2)ccc1N/N=C1/CCCc2ccccc21	981	1	5	i	i	-2
COC(=O)C(C)(C)NC(=O)c1cccs1	257	-4	0	i	i	23
Cc1cc(=O)n(CCC(=O)O)c2ccccc12	379	0	0	i	i	20
O=C(NCc1cc(C(F)(F)F)ccc1Cl)c1cccc2c1C(=O)c1ccc(N3CCC(N4CCCCC4)CC3)cc1S2(=O)=O	/	-11	/	+	/	-1
OCc1ccccc1-c1cnc2sc(NCc3ccc(F)cc3)nn12	/	-2	/	i	/	8
COc1cccc(C(NC(C)=O)c2nc(-c3ccc(F)cc3OC)cs2)c1 (centres undefined)	/	2	/	i	/	13
SMILES	T cell modulator	Rin1-Abl PPI inh	GRK2 aptamer HTS	Myeloid diff MLP	Rce1 inh	SKN-1 inh
c1ccc(COc2ccccc2CNc2nn[nH]n2)cc1	165	2	2	i	i	8
CCN(CC)S(=O)(=O)c1cc(NC(=O)C(C)N2CCc3ccccc32)ccc1C (centres undefined)	372	1	1	+	i	6
CCc1ccc(/C=C2\SC(=S)N(CCCC(=O)Nc3ccccn3)C2=O)cc1	369	1	2	i	i	47*
CCCCCCc1cc2cc(-c3nnc(-c4ccccc4O)o3)c(=O)oc2cc1O	370	1	4	+	i	57*
O=C1C2CC=C(Cl)CC2C(=O)N1CCCCCCN1C(=O)C2CC=C(Cl)CC2C1=O (centres undefined)	i	-3	0	i	i	8
C/C=C/C=C/C(=O)Nc1nccs1	316	-4	5	i	i	-7
O=C(c1ccccc1Cl)N1CCC(N2CCC(C(=O)N3CCCC3)CC2)CC1	i	1	0	i	i	3
Cc1ccc(/C=N/NC(=O)c2cccc(NC(=O)c3ccccc3C)c2)o1	176	0	0	+	/	15
CCN(C(=O)COC(=O)c1cc(-c2cccc3ccccc23)nc2ccccc12)C1CCS(=O)(=O)C1 (centres undefined)	244	-31	0	i	i	39*
COc1ccc(C2CC(C)(c3ccc(OC)cc3OC)Nc3ccccc3N2)c(OC)c1 (centres undefined)	66*	4	0	i	i	-1
CC(=O)Nc1nn(C)c2nc3cc(C)ccc3cc12	530	-4	0	i	i	-15
CS(=O)(=O)Nc1cccc(C2=NN(S(=O)(=O)c3ccccc3)C(c3ccco3)C2)c1 (centres undefined)	272	1	0	i	i	5
CCOC(=O)N1CCC(N2C(=O)c3ccccc3C2Nc2ccc(S(=O)(=O)N3CCOCC3)cc2)CC1 (centres undefined)	195	14*	0	i	i	-2
Cc1cc(C)c2nc(N(CCCN(C)C)C(=O)c3ccc4c(c3)CCCC4)sc2c1	505	/	0	/	+	/
O=C(O)CN1C(=O)C2C3CC(C2C1=O)C1C(c2ccc(F)cc2)c2sc(=O)[nH]c2SC31 (centres undefined)	82	0	4	i	/	48*
O=[N+]([O-])c1ccc(N/N=C/c2c[nH]c3ccccc23)cc1	321	-2	1	+	i	8
COc1ccc(-n2c(COc3ccc(C)cc3)nnc2SCC(N)=O)cc1	361	1	0	+	i	-9
O=C(Nc1ccccc1Cl)c1cc(C2CCCN(C(=O)c3cccc(O)c3)C2)on1 (centres undefined)	/	0	/	i	/	9
CC1Sc2ccc(S(=O)(=O)CCC(=O)N3CCCC3)cc2NC1=O (centres undefined)	i	2	0	i	i	15
OCC1CCCC(n2cnc3c(=S)nc[nH]c32)O1 (centres undefined)	377	1	0	+	i	-3
CCCCCCCCCCCCCCCC[N+](C)(C)CCl	/	1	/	/	/	38*
COc1ccc(Br)c(C(=O)Nc2cccc(S(=O)(=O)N3CCOCC3)c2)c1	259	5	0	i	/	6
